Experimental data from ChEMBL document CHEMBL4406880, “Design, synthesis, and bioactivity of dihydropyrimidine derivatives as kinesin spindle protein inhibitors” (Bioorg Med Chem, 2019).

Columns and labels:
Assay type in all cases: functional
[1] = tested on: BT-549; assay: Growth inhibition of human BT549 cells assessed as growth percentage at 10 uM incubated for 48 hrs by sulforhodamine B assay relative to control; conditions: BT-549, 48 h, read-out: Activity
Outline: (§1)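 NCI-60 one-dose screen: cells in RPMI 1640 with 5% FBS and 2 mM L-glutamine, plated at 5,000–40,000 cells/well and preincubated 24 h at 37 °C, 5% CO2. Compound is added from a DMSO stock to a final 10 µM and incubated 48 h. Cells are TCA-fixed and stained with sulforhodamine B, read at 515 nm. Output is % growth versus untreated control, with a time-zero plate.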

[2] = tested on: HOP-92; assay: Growth inhibition of human HOP92 cells assessed as growth percentage at 10 uM incubated for 48 hrs by sulforhodamine B assay relative to control; conditions: HOP-92, 48 h, read-out: Activity
Outline: (§2)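 NCI-60 one-dose screen. Cells in RPMI 1640 with 5% FBS and 2 mM L-glutamine, seeded at 5,000–40,000 cells/well according to doubling time, and preincubated overnight at 37 °C, 5% CO2. A time-zero plate was TCA-fixed at drug addition. Compound from DMSO stock, final 10 µM, 48 h; DMSO vehicle controls. Fixation with TCA, 10% final (16% for suspension cells). SRB stain, Tris solubilization, A515. Result given as % growth versus untreated cells.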

[3] = tested on: MDA-MB-231; assay: Growth inhibition of human MDA-MB-231 cells assessed as growth percentage at 10 uM incubated for 48 hrs by sulforhodamine B assay relative to control; conditions: MDA-MB-231, 48 h, read-out: Activity; outline: as §2
[4] = tested on: SW-620; assay: Growth inhibition of human SW620 cells assessed as growth percentage at 10 uM incubated for 48 hrs by sulforhodamine B assay relative to control; conditions: SW-620, 48 h, read-out: Activity
Outline: (§3)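 NCI-60 single-dose screen. Cells were grown in RPMI 1640 with 5% FBS and 2 mM L-glutamine and plated at 5,000–40,000 cells/well. After an overnight preincubation at 37 °C in 5% CO2, compound was added at a final 10 µM from a DMSO stock, with DMSO/PBS controls. After 48 h, cells were TCA-fixed and stained with 0.4% SRB, and absorbance was read at 515 nm. Growth is given as a percentage of untreated control.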

[5] = tested on: A549; assay: Growth inhibition of human A549/ATCC cells assessed as growth percentage at 10 uM incubated for 48 hrs by sulforhodamine B assay relative to control; conditions: A549, 48 h, read-out: Activity; outline: as §1
[6] = tested on: HCT-15; assay: Growth inhibition of human HCT15 cells assessed as growth percentage at 10 uM incubated for 48 hrs by sulforhodamine B assay relative to control; conditions: HCT-15, 48 h, read-out: Activity; outline: as §1
[7] = tested on: SNB-75; assay: Growth inhibition of human SNB75 cells assessed as growth percentage at 10 uM incubated for 48 hrs by sulforhodamine B assay relative to control; conditions: SNB-75, 48 h, read-out: Activity; outline: as §3
[8] = tested on: Hs-578T; assay: Growth inhibition of human Hs 578T cells assessed as growth percentage at 10 uM incubated for 48 hrs by sulforhodamine B assay relative to control; conditions: read-out: Activity; outline: as §2
[9] = tested on: A498; assay: Growth inhibition of human A498 cells assessed as growth percentage at 10 uM incubated for 48 hrs by sulforhodamine B assay relative to control; conditions: A498, 48 h, read-out: Activity; outline: as §1
[10] = tested on: KM12; assay: Growth inhibition of human KM12 cells assessed as growth percentage at 10 uM incubated for 48 hrs by sulforhodamine B assay relative to control; conditions: KM12, 48 h, read-out: Activity; outline: as §2
[11] = tested on: RPMI-8226; assay: Growth inhibition of human RPMI8226 cells assessed as growth percentage at 10 uM incubated for 48 hrs by sulforhodamine B assay relative to control; conditions: RPMI-8226, 48 h, read-out: Activity; outline: as §3
[12] = tested on: HCT-116; assay: Growth inhibition of human HCT116 cells assessed as growth percentage at 10 uM incubated for 48 hrs by sulforhodamine B assay relative to control; conditions: HCT-116, 48 h, read-out: Activity; outline: as §1
[13] = tested on: OVCAR-5; assay: Growth inhibition of human OVCAR5 cells assessed as growth percentage at 10 uM incubated for 48 hrs by sulforhodamine B assay relative to control; conditions: OVCAR-5, 48 h, read-out: Activity; outline: as §3
[14] = tested on: MDA-MB-468; assay: Growth inhibition of human MDA-MB-468 cells assessed as growth percentage at 10 uM incubated for 48 hrs by sulforhodamine B assay relative to control; conditions: MDA-MB-468, 48 h, read-out: Activity; outline: as §2
[15] = tested on: TK-10; assay: Growth inhibition of human TK10 cells assessed as growth percentage at 10 uM incubated for 48 hrs by sulforhodamine B assay relative to control; conditions: TK-10, 48 h, read-out: Activity; outline: as §3
[16] = tested on: Malme-3M; assay: Growth inhibition of human MALME-3M cells assessed as growth percentage at 10 uM incubated for 48 hrs by sulforhodamine B assay relative to control; conditions: read-out: Activity; outline: as §2
[17] = tested on: HOP-62; assay: Growth inhibition of human HOP62 cells assessed as growth percentage at 10 uM incubated for 48 hrs by sulforhodamine B assay relative to control; conditions: HOP-62, 48 h, read-out: Activity; outline: as §2
[18] = tested on: SK-MEL-2; assay: Growth inhibition of human SK-MEL-2 cells assessed as growth percentage at 10 uM incubated for 48 hrs by sulforhodamine B assay relative to control; conditions: SK-MEL-2, 48 h, read-out: Activity; outline: as §3
[19] = tested on: T47D; assay: Growth inhibition of human T47D cells assessed as growth percentage at 10 uM incubated for 48 hrs by sulforhodamine B assay relative to control; conditions: read-out: Activity; outline: as §3
[20] = tested on: MCF7; assay: Growth inhibition of human MCF7 cells assessed as growth percentage at 10 uM incubated for 48 hrs by sulforhodamine B assay relative to control; conditions: MCF7, 48 h, read-out: Activity; outline: as §2
[21] = tested on: HT-29; assay: Growth inhibition of human HT-29 cells assessed as growth percentage at 10 uM incubated for 48 hrs by sulforhodamine B assay relative to control; conditions: HT-29, 48 h, read-out: Activity; outline: as §2
[22] = tested on: MOLT-4; assay: Growth inhibition of human MOLT4 cells assessed as growth percentage at 10 uM incubated for 48 hrs by sulforhodamine B assay relative to control; conditions: MOLT-4, 48 h, read-out: Activity; outline: as §2
[23] = tested on: COLO 205; assay: Growth inhibition of human COLO205 cells assessed as growth percentage at 10 uM incubated for 48 hrs by sulforhodamine B assay relative to control; conditions: COLO 205, 48 h, read-out: Activity; outline: as §1
[24] = tested on: SNB-19; assay: Growth inhibition of human SNB19 cells assessed as growth percentage at 10 uM incubated for 48 hrs by sulforhodamine B assay relative to control; conditions: SNB-19, 48 h, read-out: Activity; outline: as §3
[25] = tested on: LOX IMVI; assay: Growth inhibition of human LOXIMVI cells assessed as growth percentage at 10 uM incubated for 48 hrs by sulforhodamine B assay relative to control; conditions: read-out: Activity; outline: as §2
[26] = tested on: CCRF-CEM; assay: Growth inhibition of human CCRF-CEM cells assessed as growth percentage at 10 uM incubated for 48 hrs by sulforhodamine B assay relative to control; conditions: read-out: Activity; outline: as §1

| SMILES | growth at 10 µM [1] | growth at 10 µM [2] | growth at 10 µM [3] | growth at 10 µM [4] | growth at 10 µM [5] | growth at 10 µM [6] | growth at 10 µM [8] | growth at 10 µM [10] | growth at 10 µM [11] | growth at 10 µM [12] | growth at 10 µM [13] | growth at 10 µM [15] | growth at 10 µM [16] | growth at 10 µM [17] | growth at 10 µM [18] | growth at 10 µM [19] | growth at 10 µM [20] | growth at 10 µM [21] | growth at 10 µM [22] | growth at 10 µM [23] | further results |
| --- | --- | --- | --- | --- | --- | --- | --- | --- | --- | --- | --- | --- | --- | --- | --- | --- | --- | --- | --- | --- | --- |
| CC(=O)N1C(=S)NC(C)=C(C(=O)OCC(C)C)C1c1ccc2c(c1)OCO2 (racemic) | 86.1% | 80.6% | 88.7% | 97.3% | 95.9% | 93.3% | 89.2% | 93.8% | 54.8% | 93.5% | 99.4% | 95.4% | 108% | 91.9% | 102% | 66.7% | 104% | 104% | 95.1% | 101% | growth at 10 µM [7]: 92.2%; growth at 10 µM [9]: 104%; growth at 10 µM [14]: 94.9%; growth at 10 µM [24]: 97.9%; growth at 10 µM [25]: 97.5% |
| CC1=C(C(=O)c2ccccc2)C(c2ccc3c(c2)OCO3)NC(=O)N1 (racemic) | 95.6% | 92.4% | 102% | 98.5% | 101% | 99.8% | 102% | 99.9% | 100% | 98.9% | 106% | 99% | 91.7% | 99.2% | 105% | 91.2% | 97.5% | 105% | 103% | 114% | growth at 10 µM [26]: 98.5%; growth at 10 µM [7]: 91.4%; growth at 10 µM [14]: 109%; growth at 10 µM [24]: 101%; growth at 10 µM [25]: 97.3% |
| CC(=O)N1C(=S)NC(C)=C(C(=O)OCc2ccccc2)C1c1ccc2c(c1)OCO2 (racemic) | 88.8% | 73.3% | 84.5% | 65.3% | 95.6% | 83.8% | 76.8% | 71.1% | 54.8% | 41.4% | 107% | 100% | 91.6% | 75.5% | 88.6% | 58.1% | 92.1% | 52.2% | 58.7% | 91.8% | growth at 10 µM [7]: 80.4%; growth at 10 µM [9]: 92%; growth at 10 µM [14]: 78.9%; growth at 10 µM [24]: 87.8%; growth at 10 µM [25]: 74.1% |
| COCCOC(=O)C1=C(C)NC(=S)NC1c1ccc2c(c1)OCO2 (racemic) | 109% | 108% | 105% | 106% | 101% | 102% | 104% | 100% | 105% | 103% | 109% | 104% | 108% | 98% | 93% | 94.8% | 89.6% | 96.7% | 96.9% | 117% | growth at 10 µM [26]: 104%; growth at 10 µM [9]: 96.1%; growth at 10 µM [24]: 100%; growth at 10 µM [25]: 101% |
| COCCOC(=O)C1=C(C)NC(=S)N(C(C)=O)C1c1ccc2c(c1)OCO2 (racemic) | 103% | 85.4% | 97.8% | 100% | 99.2% | 103% | 93.7% | 95.9% | 97.7% | 103% | 102% | 102% | 88.6% | 87.7% | 108% | 86.9% | 102% | 106% | 103% | 100% | growth at 10 µM [7]: 83%; growth at 10 µM [9]: 85.3%; growth at 10 µM [14]: 105%; growth at 10 µM [24]: 99.3%; growth at 10 µM [25]: 97.2% |
| CC1=C(C(=O)OCc2ccccc2)C(c2ccc3c(c2)OCO3)n2c(nc3ccccc32)N1 (racemic) | 44 to 50.5% | 32 to 78.5% | 64 to 68.6% | 17.6 to 19% | 34 to 47.1% | 23 to 30.4% | 0.75 to 14% | 15 to 17.3% | 39.9% | 18.8 to 25% | 53 to 64.4% | 64 to 65.6% | 26 to 39.7% | 36 to 44.2% | 33 to 47.8% | 31 to 40.9% | 9 to 20.6% | 7 to 14.4% | 37.1 to 41% | 37.2 to 43% | growth at 10 µM [26]: 24.9 to 31%; growth at 10 µM [24]: 33 to 41.6%; growth at 10 µM [25]: 34.6 to 38% |
| CC1=C(C(=O)OCc2ccccc2)C(c2ccc3c(c2)OCO3)NC(=S)N1 (racemic) | 103% | 99% | 105% | 94.2% | 93.7% | 96.5% | 90.2% | 91.9% | 76.5% | 93.1% | 100% | 105% | 115% | 106% | 96.7% | 74% | 86.8% | 105% | 78.2% | 117% | growth at 10 µM [26]: 100%; growth at 10 µM [9]: 72.8%; growth at 10 µM [24]: 103%; growth at 10 µM [25]: 98.5% |
